Compound activity (PubChem)
Casp6 inh – blocks human caspase-6 cleavage activity; 350,000 tested, 0.53% active; inhibition, % at 12.5 µM; AID 686996; P55212; purified caspase-6, Z-VEID-R110 cleavage fluorescence;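 active = mean inhibition across replicates at least about 35%, with every replicate also reaching that limit, limit read from the data; inconclusive = only one of the two criteria met; inactive = neither criterion met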;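 also: 0% = median of neutral control wells and 100% = no fluorescence left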
Target sequence (P55212 24-179 limits assumed): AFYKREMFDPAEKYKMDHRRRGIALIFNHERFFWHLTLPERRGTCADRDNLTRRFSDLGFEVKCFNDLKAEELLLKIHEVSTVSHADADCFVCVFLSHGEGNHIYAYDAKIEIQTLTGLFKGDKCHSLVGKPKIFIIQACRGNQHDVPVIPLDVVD
Target sequence (P55212 194-293 limits assumed): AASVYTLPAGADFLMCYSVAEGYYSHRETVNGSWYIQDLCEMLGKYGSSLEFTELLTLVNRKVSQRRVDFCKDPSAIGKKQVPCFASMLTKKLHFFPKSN
MITF TRPM1 HTS – increases MITF-driven TRPM1 promoter luciferase signal; activation, % at 12.5 µM; AID 588334; SK-MEL-5 TRPM1-promoter luciferase, 24 h; % of positive control, neutral wells = 0; 300,000 tested, 0.75% active;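 active = mean activation of at least 80% with every replicate also reaching 80%; inconclusive = mean reaches 80% but some replicate falls short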;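 also: 0% = neutral control wells and 100% = parthenolide positive control wells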
XiGFP reactiv – reactivates the inactive X chromosome in mouse fibroblasts. XiGFP mouse fibroblasts, % GFP-positive cells imaging, 3 d; cells co-treated with 5-aza-dC sensitizer; scaled so ellipticine positive control = 100%. activation, % at 7.58 µM. 360,000 tested, 0.055% active. AID 743238;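 active = mean normalized replicate activation at least 10% and every replicate at or above 10%; inconclusive = only one of the two criteria met; inactive = mean below 10% and not all replicates reach 10%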;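 also: 0% = median of on-plate neutral control wells and 100% = ellipticine 6 µM median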
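assay system = SV40-immortalized XiGFP fibroblast cells, line 68-5-11 | buffer or medium = DMEM plus 5-aza-dC sensitizer | doses = single-point pinned compound dosing | times = 3-day compound exposure, then 15 min fixation at room temperature | benchmarks = positive control ellipticine, 6 µM final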
Wnt act – activates Wnt/beta-catenin signaling in a reporter cell assay | activation, % at 9.35 µM | 300,000 tested, 1.2% active | activator, plate reader | AID 743398; in the data active = activation above about 30%, passing the limit was not always enough; inconclusive = no clear call, values can overlap the other calls;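 also: 0% = neutral control wells and 100% = positive control wells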
NSD2 inh – blocks human histone methyltransferase NSD2; AID 743445; inhibition, % at 12.5 µM; NSD2 peptide methylation, AlphaScreen, 120 min; 310,000 tested, 0.54% active; in the data active = inhibition above about 50%
esBAF inh – inhibitors of esBAF chromatin remodeling in mouse ES cells; Bmi1-luciferase knock-in reporter, 24 h; 100% = twice the neutral-well signal; reporter increase, % at 12.5 µM; 350,000 tested, 2% active; AID 602393; in the data active = activation above about 40%; inconclusive = no clear call, values can overlap the other calls;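 also: 0% = median of the plate's neutral control wells and 100% = double that signal; a rise in the Bmi1 reporter signal indicates esBAF inhibition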
Numbers without * were called inactive; u = inconclusive; x = no result given. Only some compounds are listed: those with a hit (about 3% of all), similar ones and a draw of the others.

SMILES | Casp6 inh | MITF TRPM1 HTS | XiGFP reactiv | Wnt act | NSD2 inh | esBAF inh
O=[N+]([O-])c1cccc(-c2nnc(-c3ccccc3F)o2)c1 | 0 | x | 0 | 49* | -3 | 40
Oc1ccc(C=NNC(=S)Nc2ccc(F)cc2)c(O)c1 | 0 | 17 | 1 | 37* | 8 | u
CCN1[C@@H]2c3ccc(-c4ccccc4OC)c(=O)n3C[C@@H]2[C@@H](CO)[C@@H]1C(=O)NCCCN(C)C | -3 | x | 0 | x | x | x
COc1ccc(COc2ccccc2C(=O)NCc2ccccc2)cc1F | x | -33 | 23* | -11 | -3 | x
O=C(COc1ccccc1Cl)NCCc1ccc2c(c1)OCCO2 | 1 | 29 | 1 | -2 | 0 | x
CCC(=O)N1[C@@H]2c3cccc(=O)n3C[C@@H]2[C@@H](CO)[C@@H]1C(=O)NCc1ccc(F)cc1 | 0 | x | 0 | x | x | -2
COc1ccc(CCNC(=O)C(=O)NCc2ccccn2)cc1 | x | -1 | 3 | 37* | x | -6
c1c2c(cc3sc(N4CCOCC4)nc13)OCCO2 | x | -43 | x | -10 | 4 | -79
CCOc1ccc(S(=O)(=O)Nc2ccc(C(=O)NNC(=O)c3ccncc3)cc2)cc1 | 1 | 0 | 0 | 1 | 2 | x
C[C@H](CO)N1C[C@H](C)[C@@H](CN(C)CC2CCCC2)Oc2cc(C3=CCCCC3)ccc2S1(=O)=O | -1 | x | 0 | x | x | -4
CCOc1cc2c(C#N)c(N3CCCC3)nc(N)c2c(N)n1 | 15 | 14 | 0 | 4 | x | -1
COc1cccc(C(=O)Nc2ccc3c(c2)C(=O)N(C)[C@@H]2CC[C@H](CC(=O)NCC(F)(F)F)O[C@@H]2CO3)c1 | 0 | x | 0 | x | x | 4
O=C(COC(=O)c1ccc(OC(F)F)cc1)Nc1ccc2c(c1)OCCO2 | x | x | x | x | 1 | x
COc1cc(/C=N/Nc2snc(SC)c2C#N)cc(OC)c1OC | x | -8 | x | -1 | 0 | 0
C=CCOc1cccn2c(N(C=O)Cc3ccccc3)c(CC)nc12 | 37* | x | 0 | -1 | 0 | -3
Cc1cc(C(=O)OC(C)C(=O)NC2CCCCC2)c(C)o1 (stereo not drawn) | -1 | -5 | 0 | -4 | -1 | -2
O=C(N[C@@H]1CC[C@@H](CC(=O)N2CCCCC2)O[C@@H]1CO)c1ccccn1 | 1 | x | 0 | x | x | 4
Cc1nn(-c2ccccc2)c2sc(C(=O)NC3CC3)cc12 | x | x | x | x | -1 | 47*
Cc1ccc(/C=N/Nc2ccc3ccccc3n2)o1 | -2 | -23 | 0 | 4 | x | -62
COc1ccc(C#Cc2ccc3c(c2)O[C@@H](CN(C)C(=O)Nc2cccc(OC)c2)[C@@H](C)CN([C@@H](C)CO)S3(=O)=O)cc1 | 2 | x | 0 | x | x | 18
NC(=O)c1ccccc1OCC(=O)Nc1ccc2c(c1)CCC2 | -2 | 93* | 0 | 27 | -6 | 97*
Cc1cc(Cl)ccc1OCC(=O)OCC(=O)Nc1ccc(Cl)cn1 | 2 | x | 0 | -2 | -1 | 6
C=CCNC(=O)COc1ccccc1C#N | 52* | -1 | 1 | 1 | -1 | x
Nc1nnnn1/N=C/C(Br)=C/c1ccccc1 | x | -83 | x | -20 | 2 | 53*
Cn1c(=NC(=O)C2CCCCC2)sc2cc([N+](=O)[O-])ccc21 | -9 | 5 | 0 | 1 | -1 | x
SMILES | Casp6 inh | MITF TRPM1 HTS | XiGFP reactiv | Wnt act | NSD2 inh | esBAF inh
CC(=O)Nc1sc(C)c(C)c1C(=O)OCC(=O)Nc1ccccc1 | -5 | 14 | 0 | 2 | -5 | 18
CCOC(=O)c1ccc2[nH]c3c(c2c1)CCCC3 | 0 | 63 | 0 | 20 | 5 | 66*
O=C1C(=Cc2cn(-c3ccccc3)nc2-c2ccc(OCc3ccccc3)cc2)SC(=S)N1CCS(=O)(=O)O | 75* | x | 0 | -4 | x | -4
Cc1cc(Cl)nc(-c2ccccc2)n1 | 24 | -1 | 0 | -2 | -3 | x
S=C(NCc1ccc2c(c1)OCO2)Nc1ccc2nsnc2c1 | 4 | 32 | 1 | -4 | 0 | 56*
N/C(=N\OC(=O)c1ccc2c(c1)OCO2)c1ccncc1 | 2 | 55 | 1 | 55* | -4 | 31
CC(NC(=O)C1CCN(S(=O)(=O)c2ccc3nc4c(c(C(=O)O)c3c2)CCCC4)CC1)c1ccccc1 (stereo not drawn) | 52* | -2 | 0 | -1 | -1 | -7
O=C(Nc1ccc(C(F)(F)F)cc1)c1ccccc1Br | -5 | 66 | 0 | 6 | -2 | 55*
CNc1nc(NCc2ccccc2)c2ccccc2n1 | -3 | x | 0 | -3 | 5 | -4
Cc1cccc(NC(=O)c2sc3nc(-c4ccccc4)cn3c2C)n1 | 1 | 9 | x | 5 | x | 51*
N[C@@H](Cc1cc(I)c(O)c(I)c1)C(=O)O | 44* | -4 | 0 | 3 | x | -1
COc1ccc(-c2nnc(SCC(=O)Nc3ccccc3OC)o2)cc1 | 1 | 70 | x | 19 | -1 | 21
Cc1csc(C(C#N)C(=O)c2cc3ccccc3o2)n1 (stereo not drawn) | 6 | 62 | x | 25 | 31 | 46*
CC(=O)Nc1cc(-c2ccc(N3CCN(C)CC3)cc2)cn2c(-c3ccc(S(C)(=O)=O)cc3)cnc12 | -24 | x | 0 | -8 | 1 | 8
COc1ccccc1NC(=O)N[C@@H]1CC[C@@H](CCNS(=O)(=O)c2ccc(C)cc2)O[C@@H]1CO | 1 | x | 0 | x | x | x
COc1ccc(C2NC(c3ccc(OC)cc3OC)C(C)C(=O)C2C)c(OC)c1 (stereo not drawn) | 55* | -16 | 0 | -1 | 7 | x
COc1ccc2c(C)nc(Nc3nc(C)c(C)c(=O)[nH]3)nc2c1 | x | x | x | x | 2 | 176*
CC(=NNc1nc2ccccc2s1)c1ncccn1 | 1 | -33 | 7 | 75* | 2 | x
Fc1ccc(/C=N/NC(=S)Nc2cccnc2)cc1 | 48* | 6 | 0 | 27 | 0 | 18
O=C1CC(c2ccccc2)c2c(O)cc(O)cc2O1 (stereo not drawn) | x | -9 | x | x | 3 | 2
Cc1ccc(NC(=O)NC(=O)CN2CCC(C(N)=O)CC2)c(C)c1 | -2 | x | 0 | 30 | -12 | 43*
COc1cc(/C=C2\C(=N)N3N=C(S(C)(=O)=O)SC3=NC2=O)ccc1OS(=O)(=O)c1ccc(C)cc1 | 50* | 10 | 0 | -2 | 18 | -3
CCCN(C)C[C@@H]1Oc2cc(C#CC3CCCC3)ccc2S(=O)(=O)N([C@@H](C)CO)C[C@@H]1C | 0 | x | 0 | x | x | -1
C=CC(=O)N1C/C(=C/c2ccc(F)cc2)C(=O)/C(=C\c2ccc(F)cc2)C1 | 78* | -96 | 1 | -9 | 3 | -81
CCOC(=O)c1sc(NC(=O)c2ccc(OC(C)=O)cc2)nc1C | 1 | 30 | 0 | 1 | -6 | x
CCN(CC1CCCO1)C(=O)c1cc(COc2ccc(F)cc2F)on1 (stereo not drawn) | 2 | -2 | 0 | -2 | -2 | -3
Cc1cccc(Nc2nc(N)c([N+](=O)[O-])c(NCc3ccco3)n2)c1 | 2 | -2 | 0 | -4 | 0 | -60
Cn1c(N)c(N=O)c(=O)n(C)c1=S | 60* | -6 | 0 | -3 | 2 | -3
Cc1ccc(-n2c(C)nc3oc4ccccc4c(=O)c3c2=O)cc1 | x | 12 | x | u | 10 | 56*
